Results as given in ChEMBL document CHEMBL1140884, “Oligodeoxyribonucleotide-based antagonists for Toll-like receptors 7 and 9” (2009).
Calls of active or inactive are those of the source. The rule behind the calls is not given here.

How the values were obtained:
Type in all cases: functional, cell-based
[1] = molecular target: T1, Toll-like receptor 9 (Mus musculus) (UniProt Q9EQU3); experiment: Agonist activity at mouse TLR9 expressed in HEK293 cells assessed as activation of NF-kappaB at 10 ug/mL by SEAP reporter gene assay
T1 sequence (whole entry): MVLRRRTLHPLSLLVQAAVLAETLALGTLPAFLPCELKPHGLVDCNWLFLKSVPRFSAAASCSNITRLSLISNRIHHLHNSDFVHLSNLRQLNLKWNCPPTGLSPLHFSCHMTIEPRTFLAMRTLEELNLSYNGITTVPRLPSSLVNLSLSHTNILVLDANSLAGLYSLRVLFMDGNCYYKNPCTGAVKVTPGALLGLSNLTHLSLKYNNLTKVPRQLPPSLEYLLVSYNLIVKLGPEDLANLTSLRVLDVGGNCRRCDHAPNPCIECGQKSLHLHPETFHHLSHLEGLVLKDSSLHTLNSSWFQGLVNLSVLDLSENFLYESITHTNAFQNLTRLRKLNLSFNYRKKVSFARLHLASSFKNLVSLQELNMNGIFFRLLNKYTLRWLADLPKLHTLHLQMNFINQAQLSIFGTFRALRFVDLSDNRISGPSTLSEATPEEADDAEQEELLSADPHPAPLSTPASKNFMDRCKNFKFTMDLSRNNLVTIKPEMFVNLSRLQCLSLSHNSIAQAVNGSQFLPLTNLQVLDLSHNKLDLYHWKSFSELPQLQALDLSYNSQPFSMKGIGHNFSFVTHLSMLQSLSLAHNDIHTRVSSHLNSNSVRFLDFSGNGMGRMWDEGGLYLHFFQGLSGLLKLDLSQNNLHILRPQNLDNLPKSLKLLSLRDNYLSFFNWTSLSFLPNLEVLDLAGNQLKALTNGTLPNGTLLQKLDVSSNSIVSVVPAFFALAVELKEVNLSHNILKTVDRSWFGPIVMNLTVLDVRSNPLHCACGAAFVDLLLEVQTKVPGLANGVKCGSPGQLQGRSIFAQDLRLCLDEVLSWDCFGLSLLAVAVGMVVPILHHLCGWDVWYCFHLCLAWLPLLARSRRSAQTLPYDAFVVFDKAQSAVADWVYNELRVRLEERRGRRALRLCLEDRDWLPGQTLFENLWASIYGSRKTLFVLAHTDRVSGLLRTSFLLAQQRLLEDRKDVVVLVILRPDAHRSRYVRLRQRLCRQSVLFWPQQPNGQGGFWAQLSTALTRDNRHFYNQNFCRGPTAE
Method in brief: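 HEK293 cells stably expressing mouse TLR9 were transiently transfected with a SEAP reporter for 6 h. Compounds were added at 10 µg/mL for 18 h. SEAP was read with Quanti-Blue substrate and expressed as fold change in NF-κB activity.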

[2] = molecular target: T1, Toll-like receptor 9 (Mus musculus); experiment: Antagonist activity at mouse TLR9 expressed in HEK293 cells assessed as inhibition of 5'-CTATCTGACGTTCTCTGT-3'-induced NF-kappaB activation by SEAP reporter gene assay
Method in brief: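 Mouse TLR9-HEK293 cells were transfected with a SEAP reporter for 6 h. They were then stimulated for 18 h with agonist (0.25 or 0.5 µg/mL) plus increasing antagonist concentrations or set agonist:antagonist ratios. Quanti-Blue read-out, reported as % NF-κB activity with agonist alone as 100%.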

[3] = molecular target: T1, Toll-like receptor 9 (Mus musculus); experiment: Agonist activity at TLR9 in mouse J774 cells assessed as of NF-kappaB activation
Method in brief: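 Murine J774 macrophages grown in DMEM with 10% FBS and plated at 5×10^6 cells/well. Nuclear extracts taken 1 h after agonist addition. NF-κB detected by EMSA on native polyacrylamide gels with autoradiography.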

[4] = molecular target: T1, Toll-like receptor 9 (Mus musculus); experiment: Antagonist activity at TLR9 in mouse J774 cells assessed as inhibition of 5'-TCTGACRTTCT-X-TCTTRCAGTCT-3'-induced NF-kappaB activation pretreated for 1 hr
Method in brief: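 J774 cells at 5×10^6 cells/well were preincubated with antagonist for 1 h. Agonist was then added: TLR9 agonist 1 µg/mL, an RNA-based TLR7/8 agonist, or LPS 100 ng/mL. Antagonist was used at 5–40 µg/mL or at the indicated agonist ratios. Nuclear extracts were taken 1 h after agonist and analysed by EMSA.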

Activity [1] | Activity [2] | Activity [3] | Activity [4] | Compound
Active | inactive |  |  | Cc1cn([C@@H]2O[C@H](COP(=O)(S)O[C@H]3C[C@H](n4ccc(N)nc4=O)O[C@@H]3COP(=O)(S)O[C@H]3C[C@H](n4cc(C)c(=O)[nH]c4=O)O[C@@H]3COP(=O)(S)O[C@H]3C[C@H](n4ccc(N)nc4=O)O[C@@H]3COP(=O)(S)O[C@H]3C[C@H](n4cc(C)c(=O)[nH]c4=O)O[C@@H]3COP(=O)(S)O[C@H]3C[C@H](n4cc(C)c(=O)[nH]c4=O)O[C@@H]3COP(=O)(S)O[C@H]3C[C@H](n4cnc5c(=O)[nH]c(N)nc54)O[C@@H]3COP(=O)(S)O[C@H]3C[C@H](n4ccc(N)nc4=O)O[C@@H]3COP(=O)(S)O[C@H]3C[C@H](n4cnc5c(N)ncnc54)O[C@@H]3COP(=O)(S)O[C@H]3C[C@H](n4cnc5c(=O)[nH]c(N)nc54)O[C@@H]3COP(=O)(S)O[C@H]3C[C@H](n4cc(C)c(=O)[nH]c4=O)O[C@@H]3COP(=O)(S)O[C@H]3C[C@H](n4ccc(N)nc4=O)O[C@@H]3COP(=O)(S)O[C@H]3C[C@H](n4cc(C)c(=O)[nH]c4=O)O[C@@H]3COP(=O)(S)O[C@H]3C[C@H](n4cnc5c(N)ncnc54)O[C@@H]3COP(=O)(S)O[C@H]3C[C@H](n4cc(C)c(=O)[nH]c4=O)O[C@@H]3COP(=O)(S)O[C@@H]3C[C@@H](n4ccc(N)nc4=O)O[C@H]3CO)[C@@H](OP(=O)(S)OC[C@H]3O[C@@H](n4cnc5c(=O)[nH]c(N)nc54)C[C@@H]3OP(=O)(S)OC[C@H]3O[C@@H](n4cc(C)c(=O)[nH]c4=O)C[C@@H]3O)[C@H]2O)c(=O)[nH]c1=O (some centres not stated)
Active |  |  |  | Cc1cn([C@H]2C[C@H](OP(=O)(S)OC[C@H]3O[C@@H](n4ccc(N)nc4=O)C[C@@H]3OP(=O)(S)OC[C@H]3O[C@@H](n4cc(C)c(=O)[nH]c4=O)C[C@@H]3OP(=O)(S)OC[C@H]3O[C@@H](n4cnc5c(=O)[nH]c(N)nc54)C[C@@H]3OP(=O)(S)OC[C@H]3O[C@@H](n4cc(C)c(=O)[nH]c4=O)C[C@@H]3O)[C@@H](COP(=O)(S)O[C@H]3C[C@H](n4ccc(N)nc4=O)O[C@@H]3COP(=O)(S)O[C@H]3C[C@H](n4cc(C)c(=O)[nH]c4=O)O[C@@H]3COP(=O)(S)O[C@H]3C[C@H](n4cc(C)c(=O)[nH]c4=O)O[C@@H]3COP(=O)(S)O[C@H]3C[C@H](n4cnc5c(=O)[nH]c(N)nc54)O[C@@H]3COP(=O)(S)O[C@H]3C[C@H](n4ccc(N)nc4=O)O[C@@H]3COP(=O)(S)O[C@H]3C[C@H](n4cc(C)c(=O)[nH]c4=O)O[C@@H]3COP(=O)(S)O[C@H]3C[C@H](n4cnc5c(=O)[nH]c(N)nc54)O[C@@H]3COP(=O)(S)O[C@H]3C[C@H](n4cc(C)c(=O)[nH]c4=O)O[C@@H]3COP(=O)(S)O[C@H]3C[C@H](n4ccc(N)nc4=O)O[C@@H]3COP(=O)(S)O[C@H]3C[C@H](n4cc(C)c(=O)[nH]c4=O)O[C@@H]3COP(=O)(S)O[C@H]3C[C@H](n4cnc5c(N)ncnc54)O[C@@H]3COP(=O)(S)O[C@H]3C[C@H](n4cc(C)c(=O)[nH]c4=O)O[C@@H]3COP(=O)(S)O[C@@H]3C[C@@H](n4ccc(N)nc4=O)O[C@H]3CO)O2)c(=O)[nH]c1=O (some centres not stated)
inactive |  | inactive | inactive | CO[C@@H]1[C@H](OP(=O)(S)OC[C@H]2O[C@@H](n3ccc(N)nc3=O)C[C@@H]2OP(=O)(S)OC[C@H]2O[C@@H](n3ccc(N)nc3=O)C[C@@H]2OP(=O)(S)OC[C@H]2O[C@@H](n3cc(C)c(=O)[nH]c3=O)C[C@@H]2OP(=O)(S)OC[C@H]2O[C@@H](n3cc(C)c(=O)[nH]c3=O)C[C@@H]2OP(=O)(S)OC[C@H]2O[C@@H](n3ccc(N)nc3=O)C[C@@H]2OP(=O)(S)OC[C@H]2O[C@@H](n3cc(C)c(=O)[nH]c3=O)C[C@@H]2OP(=O)(S)OC[C@H]2O[C@@H](n3ccc(N)nc3=O)C[C@@H]2OP(=O)(S)OC[C@H]2O[C@@H](n3cc(C)c(=O)[nH]c3=O)C[C@@H]2OP(=O)(S)OC[C@H]2O[C@@H](n3cnc4c(=O)[nH]c(N)nc43)C[C@@H]2OP(=O)(S)OC[C@H]2O[C@@H](n3cc(C)c(=O)[nH]c3=O)C[C@@H]2O)[C@@H](COP(=O)(S)O[C@H]2[C@@H](OC)[C@H](n3cnc4c(=O)[nH]c(N)nc43)O[C@@H]2COP(=O)(S)O[C@H]2C[C@H](n3cc(C)c(=O)[nH]c3=O)O[C@@H]2COP(=O)(S)O[C@H]2C[C@H](n3ccc(N)nc3=O)O[C@@H]2COP(=O)(S)O[C@H]2C[C@H](n3cc(C)c(=O)[nH]c3=O)O[C@@H]2COP(=O)(S)O[C@H]2C[C@H](n3cnc4c(N)ncnc43)O[C@@H]2COP(=O)(S)O[C@H]2C[C@H](n3cc(C)c(=O)[nH]c3=O)O[C@@H]2COP(=O)(S)O[C@@H]2C[C@@H](n3ccc(N)nc3=O)O[C@H]2CO)O[C@H]1n1cnc2c(N)ncnc21 (some centres not stated)
Active |  |  |  | CO[C@@H]1[C@H](OP(=O)(S)OC[C@H]2O[C@@H](n3ccc(N)nc3=O)C[C@@H]2OP(=O)(S)OC[C@H]2O[C@@H](n3cc(C)c(=O)[nH]c3=O)C[C@@H]2OP(=O)(S)OC[C@H]2O[C@@H](n3ccc(N)nc3=O)C[C@@H]2OP(=O)(S)OC[C@H]2O[C@@H](n3cc(C)c(=O)[nH]c3=O)C[C@@H]2OP(=O)(S)OC[C@H]2O[C@@H](n3cnc4c(=O)[nH]c(N)nc43)C[C@@H]2OP(=O)(S)OC[C@H]2O[C@@H](n3cc(C)c(=O)[nH]c3=O)C[C@@H]2O)[C@@H](COP(=O)(S)O[C@H]2[C@@H](OC)[C@H](n3ccc(=O)[nH]c3=O)O[C@@H]2COP(=O)(S)O[C@H]2C[C@H](n3cnc4c(=O)[nH]c(N)nc43)O[C@@H]2COP(=O)(S)O[C@H]2C[C@H](n3ccc(N)nc3=O)O[C@@H]2COP(=O)(S)O[C@H]2C[C@H](n3cnc4c(N)ncnc43)O[C@@H]2COP(=O)(S)O[C@H]2C[C@H](n3cnc4c(=O)[nH]c(N)nc43)O[C@@H]2COP(=O)(S)O[C@H]2C[C@H](n3cc(C)c(=O)[nH]c3=O)O[C@@H]2COP(=O)(S)O[C@H]2C[C@H](n3ccc(N)nc3=O)O[C@@H]2COP(=O)(S)O[C@H]2C[C@H](n3cc(C)c(=O)[nH]c3=O)O[C@@H]2COP(=O)(S)O[C@H]2C[C@H](n3cnc4c(N)ncnc43)O[C@@H]2COP(=O)(S)O[C@H]2C[C@H](n3cc(C)c(=O)[nH]c3=O)O[C@@H]2COP(=O)(S)O[C@@H]2C[C@@H](n3ccc(N)nc3=O)O[C@H]2CO)O[C@H]1n1ccc(=O)[nH]c1=O (some centres not stated)
